# An excerpt weighted towards active compounds, which were near 7.1% of everything screened.
# bCat KO growth – beta-catenin-lacking colon tumor cell growth suppression; HCT116 beta-catenin knockout viability, CellTiter-Glo, 60 h; active compounds read low; viability, % at 10 µM; 140,000 tested, 1.5% active;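 active means viability at or under a set limit, the compound median less 4 SD, cut at about 6% in these data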;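 further: 0% = Hyamine 1622 control at 20 µM and 100% = untreated cell control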
# H69AR growth 86K – growth inhibitors of human H69AR lung tumor cells | H69AR lung tumor viability, ATP luminescence, 72 h; active compounds read low | viability, % at 10 µM | 85,000 tested, 6% active;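 active means viability at or below 40%; inactive means viability above 40%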;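 further: multidrug resistant small cell line overexpressing MRP-1 efflux transporter; 100% = mean luminescence of untreated control wells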
# HUVEC inhibit – blocks proliferation of human endothelial cells. viability, % at 10 µM (by protocol). 86,000 tested, 1.1% active. HUVEC proliferation, CellTiter-Glo luminescence, 72 h; active compounds read low;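 active means viability at or below 30%; inactive means viability above 30%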;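 further: 100% = median luminescence of DMSO-only cell control wells on each plate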
# HCT116 PTEN-null – suppresses growth of cells with PTEN deletion. AID 827. viability, % at 10 µM. 140,000 tested, 1.2% active. HCT116 PTEN-null viability, CellTiter-Glo, 60 h; active compounds read low;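 active means viability at or below a set limit, 4 SD under the median of all tested compounds, cut at about 3.7% in these data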;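 further: PTEN knockout HCT116 line with beta catenin targeted HCT116 as companion control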
# Lung fibro prol – blocks proliferation of human lung fibroblasts. LL 47 human lung fibroblast viability, ATP luminescence; active compounds read low. viability, % at 10 µM. 85,000 tested, 1.1% active. AID 719;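 active means viability at or below 50% in the single dose screen; inactive means viability above 50%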;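 further: compound exposure lasted 72 h before the ATP readout; 100% = median luminescence of untreated cell-only wells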
#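 Test system: LL 47 human lung fibroblasts / Quantity: 1,150 cells in each well / Medium: IMEM growth medium with 15% fetal bovine serum / Incubation: 72 h compound exposure at 37 °C after overnight plating / Detection: CellTiter-Glo luminescence measuring cellular ATP / Read-out: % viability versus median cells-only luminescence / Benchmarks: cell-only wells, no compound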
# Cav32 inh – human Cav3.2 channel inhibition, primary screen; 100,000 tested, 4% active; Cav3.2-expressing cells, Fluo-4 calcium fluorescence FDSS; active compounds read low; AID 449739; B-score at 10 µM; O95180;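 active means single-dose well whose peak fluorescence ratio is a statistical outlier from its plate by either plate-standardised score or position-corrected B-score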
# Numbers without * were called inactive; . = not tested or not shown.
SMILES,bCat KO growth,H69AR growth 86K,HUVEC inhibit,HCT116 PTEN-null,Lung fibro prol,Cav32 inh
Cc1cccc(-n2nnnc2SCc2csc(-c3ccccc3)n2)c1,78.7,97.0,96.1,86.1,92.3,-3.27*
Cc1nc2sccn2c(=O)c1CCN1CCC(=C(c2ccc(F)cc2)c2ccc(F)cc2)CC1,40.4,48.1,32.2*,46.1,95.2,-3.54
Cc1cccc(OCc2nc(-c3cccnc3)no2)c1,94.8,.,.,91.5,.,.
O=C1[C@H](CC[C@H](O)c2ccc(F)cc2)[C@@H](c2ccc(O)cc2)N1c1ccc(F)cc1,.,.,.,.,.,-4.13*
Cc1csc(SCC(=O)Nc2ccc(Cl)cn2)n1,83.5,91.6,94.1,81.8,96.1,-5.1*
CCn1c2ccccc2c2cc(/C(C)=N/O)ccc21,83.1,.,.,76.9,.,.
CCCCOC(=O)c1c(C)oc2ccc(NS(=O)(=O)c3ccc4c5c(cccc35)C(=O)N4)cc12,101.1,79.7,83.5,102.0,94.8,-5.76*
C=CCn1c(=N)c(C(=O)OCC)cc2c(=O)n3cccc(C)c3nc21,.,91.9,94.7,.,98.5,-0.137
Cc1nc2c(-c3ccc(F)cc3)c(C)nn2c(C)c1CCC(=O)N1CCN(c2ccc(F)cc2)CC1,82.1,71.1,91.8,84.1,93.1,-6.17*
CNC(=O)N(O)C1N(c2ccccc2)C(=S)SC1(C)C (stereo not drawn),96.3,.,.,96.2,.,.
CC(=O)N(C)c1ccc(NC(=O)c2cnn(C)c2)cc1,102.3,95.9,96.2,96.7,109.5,1.19
CCOC(=O)C1=C(CSc2nc(C)ccc2C#N)OC(N)=C(C#N)C1c1cccc(OC)c1OC (stereo not drawn),55.6,72.7,97.4,57.3,76.8,-0.63
CN1CCN(Cc2cc(Cl)c3cccnc3c2OC(=O)c2cccs2)CC1,3.7*,.,.,4.7,.,.
C=CCOc1c(Br)cc(CNc2ccc(NC(=O)C(C)C)c(OC)c2)cc1OC,59.1,.,.,73.3,.,-3.82*
CCOC(=O)C1=C(Cc2ccc(Cl)cc2)C(=O)c2ccccc2C1=O,68.9,1.9*,20.6*,75.6,74.6,-1.75
O=c1c(Cl)c(Cl)cnn1Cc1ccccc1Cl,1.7*,.,.,1.9*,.,.
COc1cc2cc(CN(Cc3nnnn3Cc3ccco3)C3CCCCC3)c(=O)[nH]c2cc1OC,72.4,48.7,83.5,61.7,89.9,1.19
Cn1c(C(=O)Nc2ccc3c(c2)OCO3)cc2c(=O)n(C)c3ccccc3c21,81.0,30.6*,72.4,78.0,56.5,0.835
CCOC(=O)Cc1csc(NC(=O)NC2(C(F)(F)F)Oc3ccccc3O2)n1,37.2,16.7*,67.8,35.2,61.8,0.844
Cc1nn(-c2ccc(Cl)cc2Cl)c(=O)c2ccccc12,84.1,89.9,102.0,98.0,88.1,0.507
CC1CCN(c2c(NCc3ccc(C(=O)N4c5ccccc5CC4C)cc3)c(=O)c2=O)CC1 (stereo not drawn),76.6,33.6*,86.0,86.2,92.5,-1.59
Cc1[nH]c2ccccc2c1/C=N/Nc1ccc([N+](=O)[O-])cc1S(=O)(=O)Nc1ccc(Cl)cc1,57.4,.,.,43.1,.,-0.199
C=CCn1c(C)cc(C(=O)CN2C(=O)NC3(CCCc4ccccc43)C2=O)c1C (stereo not drawn),99.3,105.2,87.2,80.3,101.6,-0.824
COC(=O)CSc1nc(SCc2ccccc2Cl)nc2c1CCCC2,85.6,.,.,85.5,.,-4.99*
CCCCn1c(NCc2ccccc2O)nc2ccccc21,78.6,93.5,86.7,78.8,99.6,-3.93
SMILES,bCat KO growth,H69AR growth 86K,HUVEC inhibit,HCT116 PTEN-null,Lung fibro prol,Cav32 inh
CCc1cccc(CC)c1NC(=S)NCC(c1cccnc1)N1CCOCC1 (stereo not drawn),86.8,.,.,82.8,.,.
CC(C)Sc1nc(SCC(=O)NCc2ccco2)c2c3c(sc2n1)COC(C)(C)C3,68.7,34.2*,85.7,80.0,91.2,-2.15
COc1ccc(-c2csc(NCCc3nc4cc(C(=O)NCCCO)ccc4n3Cc3ccc(C)cc3)n2)cc1,.,.,.,.,.,-0.575
Cc1cc(C)c2c(c1)-c1c(ssc1=S)C(C)(C)N2C(=O)CSc1nncn1C,64.5,13.0*,66.9,62.8,74.0,0.441
O=C(CN(Cc1cccs1)C(=O)CNS(=O)(=O)c1ccccc1)NCc1ccco1,100.9,103.2,90.7,98.7,99.4,.
COc1ccc(-c2csc(NC(C)c3nc4cc(Cl)c(Cl)cc4n3CCCO)n2)cc1 (stereo not drawn),.,.,.,.,.,-3.21
Cc1onc(-c2ccccc2Cl)c1C(=O)Nc1ccc(F)c(F)c1,78.8,.,.,76.2,.,-4.08*
O=C(Nc1cccc(Cl)c1)N(Cc1nc2ccccc2c(=O)[nH]1)C1CCCC1,84.7,81.1,81.2,66.5,93.6,-6.03*
Cc1ccc(C(C)C)c(OCC(=O)Nc2ccc3c(c2)nc(CN2CCCC2)n3C)c1,3.4*,80.7,25.3*,2.5*,90.8,-0.329
Cc1cc(N2C(=O)C(=O)/C(=C(/O)c3ccc(F)cc3)C2c2cccc(Br)c2)no1 (stereo not drawn),93.5,75.8,86.5,84.4,101.2,-3.36
COc1ccc(OC)c(NC(=S)NCCSc2ccc(C)cc2)c1,81.3,.,.,93.1,.,.
CCCN1C(=O)c2cccc3c(N4CCCCC4)ccc(c23)C1=O,66.5,.,.,69.9,.,.
COc1ccc(C2C=C(C34CC5CC(CC(C5)C3)C4)NC(=S)N2)cc1 (stereo not drawn),47.7,.,.,63.2,.,.
Cc1nc2sc3c(c2c2nc(-c4ccco4)nn12)CC(C)(C)OC3,.,78.2,96.8,.,112.7,.
Cc1ccc(CNC(=O)c2ccc(Br)o2)cc1,90.5,83.9,86.1,86.9,98.0,0.0231
COc1cc(OC)c(NC(=O)CCc2ccccc2)cc1Cl,88.5,56.8,89.9,92.6,93.0,-2.29
Cc1nn(Cc2ccc(Cl)cc2Cl)c(C)c1NC(=O)c1nn(C)cc1Cl,64.2,85.8,88.6,77.8,107.6,0.104
O=C(O)c1cc(Cl)c2ccccc2c1O,90.2,85.8,67.5,95.1,98.2,-6.71*
CCCCCN1CSC(=S)N(Cc2ccccc2)C1,5.6*,.,.,3.3*,.,.
CCCn1nc(NC(=O)c2cccs2)c2cc3ccccc3nc21,55.6,49.7,72.4,58.8,96.0,-1.59
O=c1c2c3nc4ccccc4nc3n(-c3ccc4c(c3)OCCO4)c2ncn1C1CCCC1,.,20.6*,36.6,.,13.2*,-0.459
Cc1cc2c(cc(C(=O)OCC(=O)NCc3ccco3)n2C)s1,24.5,27.4*,57.9,27.4,71.4,-2.89

# Compound activity (PubChem BioAssay)
